# High-throughput results as filed in PubChem BioAssay.
# beta cell repl = inducers of MIN6 beta-cell proliferation, primary screen, ATP luminescence, uHTS; MIN6 cells proliferation, ATPlite luminescence, 48 h; cells starved in 0.2% serum; 100% = growth in 10% serum; proliferation, % at 10 µM; 330,000 tested, 0.29% active; AID 2380, 2010;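 active = compounds whose signal lies at least 3.5 SD above the mean of all wells on their plate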;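 also: 0% = DMSO-treated cells in low-serum medium and 100% = 10% serum control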
# PvdQ acylase = P. aeruginosa PvdQ acylase inhibitors, primary screen, biochemical, fluorescence, plate reader and imaging, single point. purified PvdQ acylase. inhibition, % at 10 µM. 340,000 tested, 0.063% active. PvdQ acylase [Pseudomonas aeruginosa LESB58]. AID 488965, 2010; in the data active = inhibition above about 30%, passing the limit was not always enough;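 also: 0% = vehicle neutral wells and 100% = reference inhibitor wells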
# IMP-1 inh = IMP-1 metallo-beta-lactamase inhibitors, primary screen, biochemical, epi-absorbance readout, Pseudomonas aeruginosa enzyme | metallo-beta-lactamase IMP-1 (Pseudomonas aeruginosa) | purified IMP-1, nitrocefin hydrolysis, epi-absorbance fluorescence | inhibition, % at 5.6 µM | 290,000 tested, 0.45% active | AID 1556, 2009;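 active = inhibition above the mean plus 3 SD of all compounds in the same screening run, cut at about 4.5% in these data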;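 also: 0% = IMP-1 with DMSO and 100% = DMSO wells lacking enzyme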
#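 System – purified recombinant IMP-1 beta-lactamase · Input – IMP-1 dispensed at 0.2 nM · Timing – 15 min preincubation plus 25 min reaction at 25 °C · Signal – Epi-absorbance fluorescence, 480 nm excitation, 530 nm emission · Measure – percent IMP-1 inhibition derived from blank-referenced optical density · Controls – Enzyme-plus-DMSO low control, enzyme-free DMSO high control · Replication – singlicate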
# HKDC1 inhibitor = HKDC1 hexokinase inhibitors, primary screen, biochemical, fluorescence, uHTS. inhibition, % at 20 µM. 340,000 tested, 0.16% active. recombinant HKDC1, G6PDH/diaphorase resazurin coupled fluorescence. Q2TB90;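 active = inhibition above about 35% when tested at 20 µM, limit read from the data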;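 also: plate controls were DMSO wells with enzyme for no effect and DMSO wells lacking enzyme for full effect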
#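 Material: recombinant HKDC1 hexokinase; Amount: HKDC1 at 5 µg/mL; Medium: Tris pH 8.0 buffer with MgCl2, Tween-20, BSA, BME; Schedule: 90 min reaction incubation at room temperature, dark; Technique: coupled resazurin fluorescence, excitation 525 nm, emission 613 nm.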
# VIM-2 inh = VIM-2 metallo-beta-lactamase inhibitors, primary screen, biochemical, epi-absorbance readout, Pseudomonas aeruginosa enzyme; purified VIM-2, nitrocefin hydrolysis, epi-absorbance fluorescence; AID 1527, 2009; inhibition, % at 5.6 µM; 290,000 tested, 0.89% active;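 active = inhibition above the mean of all tested compounds plus 3 SD, cutoff set per screening run, cut at about 7.5% in these data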;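 also: red hydrolysis product quenches plate fluorescence so inhibitors raise well fluorescence; 0% = enzyme with DMSO and 100% = DMSO without enzyme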
# ATG4B inh = ATG4B protease inhibitors, primary screen, biochemical, fluorescence, uHTS; AID 504462, 2011; ATG4B cleavage of LC3-PLA2, NBD-HPC fluorescence, 1 h; inhibition, % at 8.33 µM; 340,000 tested, 0.51% active; Cysteine protease ATG4B (Homo sapiens), Q9Y4P1; in the data active = inhibition above about 40%
# Target sequence (Q9Y4P1 whole entry, looked up): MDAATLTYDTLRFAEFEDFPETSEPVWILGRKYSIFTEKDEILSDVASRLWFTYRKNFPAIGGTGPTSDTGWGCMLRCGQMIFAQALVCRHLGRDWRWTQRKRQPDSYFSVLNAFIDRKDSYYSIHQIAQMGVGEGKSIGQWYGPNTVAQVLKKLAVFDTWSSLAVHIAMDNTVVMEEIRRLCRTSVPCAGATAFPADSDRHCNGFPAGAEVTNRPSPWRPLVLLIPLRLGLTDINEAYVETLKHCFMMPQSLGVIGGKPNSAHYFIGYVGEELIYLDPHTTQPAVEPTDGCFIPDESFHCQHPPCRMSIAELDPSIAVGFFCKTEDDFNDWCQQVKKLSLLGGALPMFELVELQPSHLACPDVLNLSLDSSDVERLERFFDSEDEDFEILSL
# PLA2 ctr = PLA2 enzyme inhibition, counter-screen for ATG4B inhibitor project, biochemical, single concentration, uHTS hits. shares compounds with ATG4B inh. AID 588402, 2011. purified PLA2, NBD-C6-HPC fluorescence, 45 min. inhibition, % at 8.33 µM. 1,600 tested, 66% active; in the data active = inhibition above about 50%
# Target sequence (P04054 whole entry, looked up): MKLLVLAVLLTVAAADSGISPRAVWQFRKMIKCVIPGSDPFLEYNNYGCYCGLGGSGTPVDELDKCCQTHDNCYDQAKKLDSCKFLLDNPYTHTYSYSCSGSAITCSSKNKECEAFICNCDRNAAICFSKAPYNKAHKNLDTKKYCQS
# * hit, by the source's call; . = not tested or not shown. An excerpt weighted towards active compounds, which were near 2% of everything screened.
SMILES,beta cell repl,PvdQ acylase,IMP-1 inh,HKDC1 inhibitor,VIM-2 inh,ATG4B inh,PLA2 ctr
Cc1ncc(CC(=O)n2cc(C(=O)c3cc(F)ccc3O)cn2)s1,1.1,-14.0,0.2,18.0,-2.6,40.6*,50.3*
CN(C)CCNC(=O)C(C(=O)c1ccc(F)cc1)n1ccccc1=O (stereo not drawn),1.7,1.1,-3.1,1.1,-2.5,0.0,.
Cc1cc(C)c2c(n1)nn1c(NCCOCCO)cc(C)nc21,-3.4,0.5,-0.3,3.6,5.7,-13.8,.
O=S(Cc1ccccc1)CC(O)(c1ccc(Cl)cc1)c1ccc(Cl)cc1 (stereo not drawn),-5.9,-6.0,-2.3,-3.8,-4.7,55.0*,60.2*
CC(C)NC(=O)C(=O)NNC(=O)CCc1ccccc1,-0.6,3.5,-1.8,-8.8,-1.6,-9.5,.
COCCCNc1nc(N)c([N+](=O)[O-])c(NCc2ccccc2)n1,0.3,-9.5,-2.7,2.8,0.1,5.8,.
COc1ccc(S(=O)(=O)N2CCN(C(=O)c3ccco3)CC2)c(C)c1C,-0.2,-16.8,-3.3,-1.2,-1.7,-3.0,.
O=C(O)c1ccccc1C(=O)O,-3.1,-7.7,.,0.6,.,15.0,.
Cc1cc(N/N=C/c2cccc(F)c2)nc(NCc2ccccc2)n1,-6.0,4.7,-3.1,1.8,-1.3,72.8*,80.2*
O=C1NC2(CCCCC2)C(=O)N1CC(=O)N1CCc2ccccc21,1.4,2.6,.,-4.0,.,4.0,.
O=C(O)c1ccc(N/N=C/c2ccc(OC(=O)c3ccccc3Cl)cc2)cc1,-4.2,22.4,-2.5,8.6,-2.2,94.4*,96.2*
Oc1ccc(/C=N/N(Cc2ccccc2)c2ccccc2)c(O)c1O,.,-14.6,5.1*,19.1,0.9,56.2*,75.2*
Cc1cccc2cc(CN(Cc3cccs3)Cc3nnnn3Cc3ccccc3)c(=O)[nH]c12,-4.5,-5.4,-1.4,-0.7,-0.5,48.6*,61.8*
COc1ccc(-n2c(SC(CN3CCCCC3)CN3CCCC3=O)nc3ccccc3c2=O)cc1 (stereo not drawn),-1.6,-4.9,-2.8,-1.0,-7.5,62.6*,66.6*
CCn1c(COc2ccc(Cl)cc2)nnc1SC1CCc2ccccc2C1=O (stereo not drawn),-4.4,-6.0,-5.1,11.6,-4.1,87.5*,83.7*
N#CC(c1ccccc1)c1ccc(=O)[nH]n1 (stereo not drawn),-1.8,9.5,0.0,-5.0,-0.4,-4.2,.
O=Cc1ccccc1OCCCOc1cccc2cccnc12,-1.4,-1.4,-2.5,7.5,0.2,65.1*,75.0*
O=C(NCc1cccc(C(F)(F)F)c1)N1CCN(C(=O)c2ccccc2)CC1,0.3,-11.0,.,-3.3,.,56.4*,61.4*
CCc1ccc(Nc2ccc(C(N)=O)cc2[N+](=O)[O-])cc1,-3.9,-3.4,-4.7,9.2,-4.0,71.5*,80.7*
O=C(Nc1cccc(NC(=O)c2cccs2)c1)c1ccc2c(c1)OCCO2,1.8,-11.7,-0.6,-6.4,-0.8,-3.5,.
Cc1nn2c(-c3ccc(F)cc3)ccnc2c1Br,-3.9,4.1,-1.8,-0.4,6.0,4.2,.
Cc1nc(NC(=O)c2ccccc2)sc1-c1csc(NCc2ccco2)n1,-3.9,-6.8,-5.3,-9.4,-2.0,41.0*,66.7*
COc1ccc(C(=O)CSc2nnc3ccc(-c4ccccn4)nn23)cc1,-0.8,3.6,-0.7,-1.5,1.9,-1.2,.
CCn1c(=S)sc2c(=O)n(CC(=O)Nc3ccccc3)c(C)nc21,-2.5,-3.3,-4.3,-4.3,-0.3,-7.3,.
Cc1cc(N/N=C/c2ccccc2)nc(NCc2ccccc2)n1,-6.3,-3.3,-5.4,-1.7,-3.1,68.9*,75.7*
CN1CCN(c2nc(-c3ccco3)cc(C(F)(F)F)n2)CC1,1.1,2.3,-2.7,-7.9,-1.6,1.4,.
